The source made the active and inactive calls. The calls are words filed in the database; no cut-off is given here. Where only a bound is given, the exact number is not on record here.

These results are taken from ChEMBL document CHEMBL4219061, “Structure-activity relationships of cryptopleurine analogs with E-ring modifications as anti-hepatitis C virus agents” (Bioorg Med Chem, 2018).

Data set [1] in a line: Therapeutic index, ratio of IC50 for human Huh-luc/neo-ET cells to EC50 for HCV genotype 1b con1. The format is toxicity. The following applies: Huh-luc/neo-ET cells (HCV genotype 1b con1), read-out: Ratio IC50/EC50.
Data set [2] can be described thus: Cytotoxicity against human Huh-luc/neo-ET cells assessed as cell growth inhibition. The format is cell-based. A digest of the protocol: (§1)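 Cell growth measured against DMSO vehicle in HepG2.2.15 cells (MEME, 10% FCS, 50 µg/ml kanamycin) or in Huh-luc/neo-ET cells. IC50 = concentration giving 50% inhibition of cell growth. Mean ± SD of three independent experiments.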

The test system of data set [3] is Hepatitis C virus. Description: Antiviral activity against HCV genotype 1b con1 infected in human Huh-luc/neo-ET cells assessed as inhibition of viral replication after 72 hrs. The class given is functional, organism-based, Hepacivirus hominis. To be noted: isolate Con1, Huh-luc/neo-ET. The gist of the method:
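Firefly-luciferase reporter in the Con1 genotype 1b subgenomic replicon used to follow HCV replication in Huh-luc/neo-ET cells, tested without G418 (routinely kept in DMEM, 10% FBS, 1 mM nonessential amino acids, 250 µg/ml G418, 37 °C, 5% CO2). Luciferase read on a plate reader. EC50 = concentration giving 50% inhibition of replication versus DMSO vehicle. Mean ± SD of three independent experiments.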

The subject of data set [4] is Hepatitis B virus. Description: Antiviral activity against HBV infected in human HepG2(2.2.15) cells assessed as inhibition of viral DNA level after 6 days by Southern blot analysis. The format is functional. To be noted: HepG2 2.2.15, 144 h. The gist of the method:
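HepG2.2.15 cells (HBV genome integrated; MEME, 10% FCS, kanamycin) seeded ~5 × 10^5 per well and grown 6 days, then given compound for 6 days with fresh medium every other day. Total DNA (20 μg) run on 1% agarose, blotted, hybridized overnight at 65 °C with 32P-labeled full-length HBV probe; read by film or PhosphorImager.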

The test system of data set [5] is HepG2 2.2.15. Briefly: Cytotoxicity against human HepG2(2.2.15) cells assessed as cell growth inhibition. The format is cell-based. The gist of the method: as §1
The target in data set [6] is Heat shock cognate 71 kDa protein (Homo sapiens) (UniProt P11142). Briefly: Induction of HSC70 (unknown origin) chaperone activity assessed as reactivation of guanidine-denatured luciferase at 10 uM in presence of human recombinant CHIP by luciferase reporter gene assay. (Reporter assays use an easily measured gene product as a stand-in for the process of interest.)
Sequence of Heat shock cognate 71 kDa protein (Homo sapiens) (P11142 2-646 limits assumed): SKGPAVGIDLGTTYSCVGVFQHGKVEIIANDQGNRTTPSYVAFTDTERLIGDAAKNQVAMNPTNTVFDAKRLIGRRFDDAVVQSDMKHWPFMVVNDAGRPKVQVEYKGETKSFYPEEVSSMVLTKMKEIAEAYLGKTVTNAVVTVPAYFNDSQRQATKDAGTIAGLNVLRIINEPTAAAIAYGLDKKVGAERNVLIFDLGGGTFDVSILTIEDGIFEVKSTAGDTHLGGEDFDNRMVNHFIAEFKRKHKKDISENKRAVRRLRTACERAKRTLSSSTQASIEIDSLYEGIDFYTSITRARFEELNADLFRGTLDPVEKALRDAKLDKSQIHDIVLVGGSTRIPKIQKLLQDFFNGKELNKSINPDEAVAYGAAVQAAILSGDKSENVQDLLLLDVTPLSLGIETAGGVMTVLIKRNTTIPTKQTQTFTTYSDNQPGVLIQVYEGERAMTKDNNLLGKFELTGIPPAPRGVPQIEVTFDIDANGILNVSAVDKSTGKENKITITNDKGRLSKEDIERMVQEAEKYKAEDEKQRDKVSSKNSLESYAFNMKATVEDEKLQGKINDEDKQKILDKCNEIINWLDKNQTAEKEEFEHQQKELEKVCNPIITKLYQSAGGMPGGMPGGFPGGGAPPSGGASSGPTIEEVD

Data set [7] shares this target. Briefly: Induction of HSC70 chaperone activity in human Huh-luc/neo-ET cells co-transfected with FLAG-tagged CHIP assessed as reduction in HCV RNA NS3 protein expression at 3 nM after 24 hrs. The format is cell-based. The gist of the method:
(§2)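 Huh-luc/neo-ET replicon cells transiently transfected with FLAG-tagged CHIP plasmid or empty vector and treated with compound for 24 h. HCV RNA and NS3 and NS5A protein levels measured. Representative of more than two independent experiments; two-tailed Student's t-test, p < .05.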

The target is the same in data set [8]. Briefly: Induction of HSC70 chaperone activity in human Huh-luc/neo-ET cells assessed as reduction in HCV RNA NS3 protein expression at 3 nM after 24 hrs. The class given is cell-based. The gist of the method:
as §2

Data set [9] in a line: Effect on […] CHIP expression in human Huh-luc/neo-ET cells at 3 nM after 24 hrs. The class given is ADME, cell-based. To be noted: 0.003 µM.
Data set [10] deals with HepG2 2.2.15. Description: Effect on HSC70 expression in human HepG2(2.2.15) cells at 3 nM measured up to 72 hrs by Western blot analysis. The class given is functional, cell-based.
The target of data set [11] is Heat shock cognate 71 kDa protein (Homo sapiens) (UniProt P11142). Briefly: Allosteric regulation of recombinant HSC70 (unknown origin) ATPase activity assessed as increase in ADP production at 10 uM after 10 mins in presence of HCV wild type poly U/UC RNA by HPLC analysis. A digest of the protocol: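 Recombinant Hsc70 (0.25 μM) incubated with compound at 10 μM plus ATP and 0.5 μM HCV wild-type poly U/UC RNA in MOPS buffer pH 7.4 (Mg(OAc)2, KOAc, DTT, BSA), 37 °C, 10 min. Stopped with TCA (15% final), extracted with trichlorotrifluoroethane:trioctylamine, ADP quantified by HPLC against standard curve on same column. Mean ± SD, three experiments.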

Data set [12] shares this target. Description: Induction of HSC70 chaperone activity in human Huh-luc/neo-ET cells assessed as reduction in HCV RNA NS5A protein expression at 3 nM after 24 hrs. The format is cell-based. The gist of the method: as §2
The target is the same in data set [13]. Briefly: Induction of HSC70 chaperone activity in human Huh-luc/neo-ET cells co-transfected with FLAG-tagged CHIP assessed as reduction in HCV RNA NS5A protein expression at 3 nM after 24 hrs. The format is cell-based. A digest of the protocol: as §2
Data set [14] shares this target. Briefly: Displacement of biotinylated-rac-cryptopleurine from recombinant HSC70 (unknown origin) […] by Western blot analysis. The gist of the method: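 Biotinylated rac-cryptopleurine loaded overnight at room temperature onto streptavidin resin in 50% DMSO/50% protein-binding buffer (20 mM Hepes pH 7.9, 100 mM NaCl, 0.5% NP-40, 6 mM MgCl2). Resin washed, then incubated 2 h at room temperature with recombinant His-Hsc70 (E. coli BL21(DE3)pLysS, Ni-NTA purified) in 2.5% BSA. Bound Hsc70 eluted with buffer alone or with compound.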
(In general: A western blot detects proteins with antibodies after separation by electrophoresis.)

The nature of data set [15]: Effect on […] CHIP expression in human Huh-luc/neo-ET cells at 6 nM after 24 hrs. The class given is ADME, cell-based. To be noted: 0.006 µM.
The target in data set [16] is Heat shock cognate 71 kDa protein (Homo sapiens) (UniProt P11142). Description: Induction of HSC70 chaperone activity in human Huh-luc/neo-ET cells co-transfected with FLAG-tagged CHIP assessed as reduction in HCV RNA NS3 protein expression at 6 nM after 24 hrs. The format is cell-based. A digest of the protocol: (§3)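 Huh-luc/neo-ET replicon cells (HCV 1b Con1, DMEM, 10% FBS) transiently transfected with FLAG-CHIP plasmid or empty vector, then treated 24 h with compound. HCV RNA, NS3 and NS5A protein levels measured. Representative of more than two independent experiments; two-tailed Student's t-test, p < .05.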

The target is the same in data set [17]. Description: Induction of HSC70 chaperone activity in human Huh-luc/neo-ET cells assessed as reduction in HCV RNA NS5A protein expression at 6 nM after 24 hrs. The class given is cell-based. A digest of the protocol:
as §3

For data set [18], the system named is Huh-luc/neo-ET. Briefly: Effect on HSC70 expression in human Huh-luc/neo-ET cells at 6 nM measured up to 72 hrs by Western blot analysis.
Data set [19] deals with Heat shock cognate 71 kDa protein (Homo sapiens) (UniProt P11142). Description: Induction of HSC70 chaperone activity in human Huh-luc/neo-ET cells co-transfected with FLAG-tagged CHIP assessed as reduction in HCV RNA NS5A protein expression at 6 nM after 24 hrs. The class given is cell-based. The gist of the method: as §3
For data set [20] the target is unchanged. Description: Induction of HSC70 chaperone activity in human Huh-luc/neo-ET cells assessed as reduction in HCV RNA NS3 protein expression at 6 nM after 24 hrs. The format is cell-based. A digest of the protocol:
as §3

Regarding `COc1cc2c3c(c4cc(OC)c(OC)cc4c2cc1OC)[C@H](O)[C@@H]1CCCN1C3`, the selectivity ratio in [1] was determined as 2.89. Further, the values for the IC50 in [2] and in data set [5] were 91 nM and 98.9 nM, respectively. Also, the EC50 in data set [3] stood at 31.5 nM. The EC10 in data set [4] was over 300 nM.
`COc1ccc2c3c(c4cc(OC)c(OC)cc4c2c1)C[C@H]1CCCCN1C3` [CRYPTOPLEURINE]: the result in data set [6], in data set [7], in data set [8], in data set [11], in data set [12] and in data set [13] was Active. The Activity entry in data set [9] is listed as “Non-Toxic”. In addition, the result in data set [10] was inactive. The 10% effect concentration (EC10) in data set [4] is over 30 nM.
On to `COc1ccc2c3c(c4cc(OC)c(OC)cc4c2c1)C[C@H]1C[C@@H](O)CCN1C3` (racemic), for which the selectivity ratio in data set [1] came out at 8.59. Further, the IC50 in [2] came out at 42.1 nM; in data set [5] it was 134 nM. Moreover, the “displacement activity (active/not active)” value in data set [14] was “inactive”. In [3], the EC50 came out at 4.9 nM. Also, the EC10 in data set [4] is over 26 nM.
In the case of `COc1ccc2c3c(c4cc(OC)c(OC)cc4c2c1)C[C@H]1CCOCN1C3` (racemic), the selectivity ratio in data set [1] came out at 1.54. The IC50 in data set [2] was determined as 1000 nM; in data set [5], 1100 nM. In data set [3], the EC50 was determined as 651 nM. In addition, the EC10 in data set [4] is over 500 nM.
Taken in the same sequence, the figures for `COc1ccc2c3c(c4cc(OC)c(OC)cc4c2c1)C[C@H]1CCN(N(C)C)CN1C3` (racemic) were 1.07, 4000 nM, 2400 nM, 3750 nM and over 900 nM.
In the same order, the values of `COc1ccc2c3c(c4cc(OC)c(OC)cc4c2c1)C[C@H]1CN(C2CC2)CN1C3` (racemic) are 1.33, 1000 nM, 820 nM, 750 nM and over 300 nM.
For `COc1ccc2c3c(c4cc(OC)c(OC)cc4c2c1)C[C@H]1CCOCCN1C3` (racemic), the selectivity ratio in data set [1] came to 7.19. Further, the IC50 worked out at 120 nM in [2] and 4000 nM in [5]. For the same compound, the EC50 in [3] worked out at 16.7 nM. For the same compound, in data set [4], the 10% effect concentration (EC10) is over 300 nM.
Taken in the same sequence, the figures for `COc1ccc2c3c(c4cc(OC)c(OC)cc4c2c1)C[C@H]1CNCCN1C3` (racemic) were 5.46, 1000 nM, 1400 nM, 183 nM and over 500 nM.
With `COc1ccc2c3c(c4cc(OC)c(OC)cc4c2c1)C[C@H]1CC[C@H](O)CN1C3` (racemic), in data set [1], the selectivity ratio was found to be 15.2. Further, the figures for the IC50 in [2] and in data set [5] were 3750 nM and 1600 nM, respectively. Further, the “displacement activity (active/not active)” value in data set [14] was “inactive”. In [3], the EC50 was determined as 246 nM. In addition, the outcome in [11] was Active. Moreover, in data set [4], the EC10 is over 3000 nM.
`COc1ccc2c3c(c4cc(OC)c(OC)cc4c2c1)C[C@H]1CC[C@@H](O)CN1C3` (racemic): the selectivity ratio in data set [1] worked out at 7.1. Further, the figures for the IC50 in [2] and in data set [5] were 21.3 nM and 258 nM, respectively. For the same compound, the “displacement activity (active/not active)” value in data set [14] was “inactive”. The EC50 in data set [3] came out at 3 nM. In addition, the result in [11] was Active. In addition, the EC10 in data set [4] is over 25 nM.
Turning to `COc1ccc2c3c(c4cc(OC)c(OC)cc4c2c1)C[C@H]1CCCCCN1C3` (racemic), the selectivity ratio in data set [1] came out at 5.75. Also, the figures for the IC50 in data set [2] and in data set [5] were 300 nM and 2700 nM, respectively. Also, the EC50 in data set [3] amounted to 52.3 nM. The EC10 in [4] is over 1000 nM.
As for `COc1ccc2c3c(c4cc(OC)c(OC)cc4c2c1)C[C@H]1C[C@H](O)CCN1C3`, the result in data set [6], in data set [16], in data set [17], in data set [11], in data set [19] and in data set [20] was Active. Moreover, in data set [15], the Activity entry is reported as “Non-Toxic”. Besides, the selectivity ratio in data set [1] worked out at 3.57. Besides, the IC50 amounted to 5 nM in data set [2] and 49 nM in data set [5]. Moreover, in data set [14], the “displacement activity (active/not active)” value was “Active”. Also, in [3], the EC50 was determined as 1.4 nM. Also, in data set [18], the outcome was inactive. For the same compound, the EC10 in data set [4] was over 5.5 nM.

By IC50 is commonly meant the concentration that inhibits the measured activity by half. What is called EC50 is the concentration that produces a half-maximal response. As a reminder, the EC10 is the point of the concentration-response curve where the effect stands at 10%.
